From PubChem BioAssay AID624174 (Southern Research Specialized Biocontainment Screening …, 2012) come the findings set out here.

Active and inactive are the calls of the source.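 How the source made its calls: active means inhibition of 30% or more at any tested concentration; inactive means the rest.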

By IC50 is commonly meant the concentration that inhibits the measured activity by half.

The target of one test is Aspartyl aminopeptidase (Homo sapiens) (UniProt Q9ULA0). Kind of test: inhibition of human aspartyl aminopeptidase – biochemical, QFRET, H-Glu-NHMec substrate, set 3, selectivity assay for PFM18AAP inhibitor project, dose response (AID 624174). To be noted: purified recombinant hM18AAP, H-Glu-NHMec fluorescence. The procedure, abridged: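 Test system: purified recombinant human M18 aspartyl aminopeptidase (hM18AAP) / Quantity: hM18AAP enzyme at 5 µg/mL final / Medium: Tris pH 7.5, CoCl2, DMSO / Doses: 10-point twofold series, 100 down to 0.2 µM / Timing: enzyme reaction 90 min at room temperature / Signal: NHMec fluorescence at 370/460 nm / Measure: % inhibition and IC50 from logistic fit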
In the case of `Oc1ccc(C2CCN(c3ccnc4ccccc34)CC2)cc1O`, the IC50 is 4.68 µM. The same measure, in the same setting: then `CN(CCc1ccc(O)c(O)c1)c1ccnc2cc(Cl)ccc12`, with 7.67 µM; and `Cc1cccc2c(NCCc3ccc(O)c(O)c3)ccnc12`, with 12.7 µM.

As for `CN(CCc1ccc(O)c(O)c1)c1ncnc2ccccc12`, the half-inhibitory concentration (IC50) is 6.74 µM. Still for that read-out and setting: then `Oc1cccc(CCNc2ccnc3ccccc23)c1O`, with 11.6 µM; and `CN(CCc1ccc(O)c(O)c1)c1ccnc2c(F)cccc12`, with 7.92 µM; and `Oc1ccc(CCCNc2c3c(nc4ccccc24)CCCC3)cc1O`, with 9.5 µM. Still for that read-out and setting: then `Cc1cccc2c(N(C)CCc3ccc(O)c(O)c3)ccnc12`, with 10.5 µM.

Take `CN(CCCc1ccc(O)c(O)c1)c1ccnc2ccccc12`: the IC50 is 9.65 µM. On the same count and under the same terms, the result for `Oc1ccc(CCNc2ccnc3c(F)cccc23)cc1O` reads 8.36 µM; that for `CC(C)(CNc1ccnc2ccccc12)c1ccc(O)c(O)c1`, 35 µM; that for `CC(Cc1ccc(O)c(O)c1)Nc1ccnc2ccccc12` (centres undefined), 14.4 µM.

Consider `Oc1ccc(C2CCCN(c3ccnc4ccccc34)C2)cc1O` (centres undefined), for which the concentration for half-maximal inhibition (IC50) is 5.59 µM. `Oc1ccc(CCNc2ccnc3cc(Cl)ccc23)cc1O`: the 50% inhibitory concentration (IC50) is 13.6 µM. As to `Cc1cc(N(C)CCc2ccc(O)c(O)c2)c2ccccc2n1`, the IC50 is 9.75 µM. On to `Oc1ccc(C2CCN(c3ccnc4ccccc34)C2)cc1O` (centres undefined), for which the IC50 is 5.59 µM.

Staying with this test, now noted: purified recombinant hM18AAP, H-Glu-NHMec fluorescence; at 100 µM (top of the series).
As for `COc1ccc(CCNc2ccnc3cc(Cl)ccc23)cc1OC`, the inhibition result was “inactive”. Still for that read-out and setting: then `COc1cc(Br)c(CCNc2c3c(nc4ccccc24)CCCC3)cc1OC`, with “inactive”; and `CCN(CCc1ccc(OC)c(OC)c1)c1c2ccccc2nc2ccccc12`, with “inactive”.

Regarding `COc1ccc(CCCNc2c3c(nc4ccccc24)CCCC3)cc1OC`, the inhibition result was “inactive”. In the case of `CCN(CCc1ccc(O)c(O)c1)c1c2ccccc2nc2ccccc12`, the inhibition entry is “inactive”. Same read-out and setting: then `COc1ccc(CCNc2c3c(nc4ccc(C)cc24)CCCC3)cc1OC`, with “inactive”. `COc1cc(Br)c(CCNc2ccnc3ccccc23)cc1OC`: the inhibition entry is “inactive”. Same read-out and setting: then `COc1ccc(CCN(C)c2ccnc3cc(Cl)ccc23)cc1OC`, with “inactive”; and `COc1ccc(CCN(C)c2cc(C)nc3ccccc23)cc1OC`, with “inactive”; and `COc1ccc(CCNC(=O)c2cc(C)ccc2N)cc1OC`, with “inactive”. Take `COc1ccc(CCNc2cc(C)nc3ccccc23)cc1OC`: the inhibition result is “inactive”. Turning to `CN(CCCc1ccc(O)c(O)c1)c1c2ccccc2nc2ccccc12`, the inhibition result was “inactive”. The same measure, in the same setting: then `Nc1c2ccccc2nc2ccccc12`, with “inactive”; and `COc1ccc(CCNc2ncnc3ccccc23)cc1OC`, with “inactive”; and `COc1ccc(CCN(C)c2c3ccccc3nc3ccccc23)cc1OC`, with “inactive”. As for `COc1ccc(CCNc2ccnc3c(F)cccc23)cc1OC`, the inhibition result was “inactive”. Regarding `COc1ccc(CCN(C)c2ccnc3c(F)cccc23)cc1OC`, the inhibition result was “inactive”. Still for that read-out and setting: the result for `COc1ccc(C2CCN(c3ccnc4ccccc34)CC2)cc1OC` reads “inactive”. Same read-out and setting: the result for `COc1ccc(CCN(C)c2ccnc3c(C)cccc23)cc1OC` reads “inactive”; that for `COc1ccc(CCNc2ccnc3c(C)cccc23)cc1OC`, “inactive”; that for `COc1ccc(CCN(C)c2ncnc3ccccc23)cc1OC`, “inactive”.

Regarding `CCOc1ccc2nccc(NCCc3ccc(OC)c(OC)c3)c2c1`, the inhibition result is “inactive”. Still for that read-out and setting: the result for `Clc1c2c(nc3ccccc13)CCCC2` reads “inactive”; that for `CN(CCc1ccc(O)c(O)c1)c1c2ccccc2nc2ccccc12`, “inactive”. The same measure, in the same setting: the result for `CCOc1ccc2nccc(N(C)CCc3ccc(OC)c(OC)c3)c2c1` reads “inactive”. Still for that read-out and setting: then `COc1ccc(CCCN(C)c2c3ccccc3nc3ccccc23)cc1OC`, with “inactive”.

With `COc1cc(Br)c(CCNc2c3ccccc3nc3ccccc23)cc1OC`, the inhibition result was “inactive”.

Regarding `COc1ccc(C2CCN(c3ccnc4ccccc34)C2)cc1OC` (centres undefined), the inhibition entry was “inactive”.
